This assay addresses T1, Interstitial collagenase (Homo sapiens, UniProt P03956).
T1 sequence (P03956 whole entry): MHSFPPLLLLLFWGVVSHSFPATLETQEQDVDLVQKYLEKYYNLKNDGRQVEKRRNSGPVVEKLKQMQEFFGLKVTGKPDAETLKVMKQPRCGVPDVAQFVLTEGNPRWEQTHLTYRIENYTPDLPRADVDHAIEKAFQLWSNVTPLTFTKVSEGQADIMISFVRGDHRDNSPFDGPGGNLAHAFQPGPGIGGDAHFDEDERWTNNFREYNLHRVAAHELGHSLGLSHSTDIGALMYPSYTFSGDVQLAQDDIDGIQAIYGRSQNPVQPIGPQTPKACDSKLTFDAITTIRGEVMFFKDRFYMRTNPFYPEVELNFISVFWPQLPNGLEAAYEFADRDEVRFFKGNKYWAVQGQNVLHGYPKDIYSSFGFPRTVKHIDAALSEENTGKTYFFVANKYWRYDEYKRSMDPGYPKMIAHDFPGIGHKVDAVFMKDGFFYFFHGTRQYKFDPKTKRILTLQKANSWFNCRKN
Description: Inhibition of degradation of radiolabeled rat skin type I collagen by semipurified human lung fibroblast collagenase. In a few lines:
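Collagenase from WI-38 human lung fibroblast culture supernatants, trypsin-activated and semipurified. Substrate was 3H- or 14C-acetylated rat skin type I collagen, 100 μg/tube, added at 4 °C. Enzyme amount set to degrade 70% of collagen. Compounds were dissolved in MeOH by sonication and serially diluted. Incubation ran 1000 min at 37 °C, then centrifugation at 4 °C. Supernatant soluble peptides were scintillation counted.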

`CNC(=O)[C@H](Cc1ccccc1)NC(=O)[C@H](CC(C)C)N[C@@H](CCc1ccccc1)P(=O)(O)O` came in with an IC50 of 400 nM. For `CC[C@H](N[C@@H](CC(C)C)C(=O)N[C@@H](CC(=O)NCCN1CCCC1)C(=O)NC)P(=O)(O)O`, the half-inhibitory concentration (IC50) was found to be 1360 nM. Under `CC[C@H](N[C@@H](CC(C)C)C(=O)N[C@@H](CCCN(C)C)C(=O)NC)P(=O)(O)O` stands 490 nM; under `CC[C@H](N[C@@H](CC(C)C)C(=O)N[C@@H](Cc1ccccc1)C(=O)NC)P(=O)(O)O`, 230 nM.

Compound `CNC(=O)[C@H](Cc1ccccc1)NC(=O)[C@H](CC(C)C)N[C@H](CCc1ccccc1)P(=O)(O)O` displayed an IC50 of 1820 nM. To `CNC(=O)[C@H](Cc1ccc(OC)cc1)NC(=O)[C@H](CC(C)C)N[C@H](C)C(=O)O` belongs > 10000 nM. To `CNC(=O)[C@H](Cc1ccc(OC)cc1)NC(=O)[C@H](CC(C)C)N[C@@H](C)P(=O)(O)O` belongs 520 nM. Take `CC[C@H](N[C@@H](CC(C)C)C(=O)N[C@@H](CCCNC(=N)N)C(=O)NC)P(=O)(O)O`: the IC50 worked out at 290 nM. Compared with the last compound, the IC50 is about 1.8-fold lower. Take `CNC(=O)[C@H](Cc1ccc(OC)cc1)NC(=O)[C@H](CC(C)C)N[C@H](C)P(=O)(O)O`: the 50% inhibitory concentration (IC50) is 260 nM. Compound `CC[C@H](N[C@@H](CC(C)C)C(=O)N[C@@H](Cc1c[nH]c2ccccc12)C(=O)NC)P(=O)(O)O` gave an IC50 of 50 nM. Under `CNC(=O)[C@H](Cc1ccc(OC)cc1)NC(=O)C(CC(C)C)NC(C)P(C)(=O)O` (stereo not given in full) stands > 100000 nM; under `CC[C@H](N[C@@H](CC(C)C)C(=O)N[C@@H](Cn1cccn1)C(=O)NC)P(=O)(O)O`, 760 nM. Under `CNC(=O)CP(=O)(O)C[C@@H](CC(C)C)C(=O)N[C@@H](Cc1ccc(OC)cc1)C(=O)NC` stands 37000 nM; under `CNC(=O)[C@H](Cc1ccc(OC)cc1)NC(=O)[C@H](CC(C)C)N[C@@H](CCNC(=O)OCc1ccccc1)C(=O)O`, 350 nM; under `CCCCC(NC(CC(C)C)C(=O)N[C@@H](Cc1ccc(OC)cc1)C(=O)NC)P(=O)(O)O` (stereo not given in full), 41200 nM. In turn, `CC[C@@H](N[C@H](CC(C)C)C(=O)N[C@@H](Cc1ccc(OC)cc1)C(=O)NC)P(=O)(O)O` showed an IC50 of 39300 nM. For `CC[C@@H](N[C@@H](CC(C)C)C(=O)N[C@@H](Cc1ccccc1)C(=O)NC)P(=O)(O)O`, inhibition was half-maximal at 240 nM (IC50). Under `CCCC(NC(CC(C)C)C(=O)N[C@@H](Cc1ccc(OC)cc1)C(=O)NC)P(=O)(O)O` (stereo not given in full) stands 15700 nM. Compound `CC[C@H](N[C@H](CC(C)C)C(=O)N[C@@H](Cc1ccc(OC)cc1)C(=O)NC)P(=O)(O)O` returned an IC50 of 15600 nM. To `CC[C@H](N[C@@H](CC(C)C)C(=O)N[C@@H](CCCCN)C(=O)NC)P(=O)(O)O` belongs 4320 nM; to `CC[C@@H](N[C@H](CC(C)C)C(=O)N[C@@H](Cc1ccccc1)C(=O)NC)P(=O)(O)O`, > 10000 nM; to `CNC(=O)[C@H](Cc1ccc(OC)cc1)NC(=O)C(CC(C)C)NC(C(C)C)P(=O)(O)O` (stereo not given in full), 2900 nM. To `CCC(NC(CC(C)C)C(=O)N[C@@H](Cc1ccc(OC)cc1)C(=O)NC)[PH](=O)O` (stereo not given in full) belongs > 100000 nM; to `CNC(=O)[C@H](Cc1ccc(OC)cc1)NC(=O)C(CC(C)C)NC(CC(C)C)P(=O)(O)O` (stereo not given in full), 2900 nM. To `CC[C@@H](N[C@@H](CC(C)C)C(=O)N[C@@H](CCCCN)C(=O)NC)P(=O)(O)O` belongs 740 nM; to `CNC(=O)[C@H](Cc1ccccc1)NC(=O)[C@H](CC(C)C)N[C@@H](CC(C)C)P(=O)(O)O`, 1560 nM; to `CC[C@H](N[C@H](CC(C)C)C(=O)N[C@@H](Cc1ccccc1)C(=O)NC)P(=O)(O)O`, > 10000 nM. In turn, `CC[C@H](N[C@@H](CC(C)C)C(=O)N[C@@H](Cc1ccc(OC)cc1)C(=O)NC)P(=O)(O)O` came in with an IC50 of 470 nM. This lies in the sub-micromolar range. The compound `CC[C@@H](N[C@@H](CC(C)C)C(=O)N[C@@H](Cc1ccc(OC)cc1)C(=O)NC)P(=O)(O)O` came in with an IC50 of 300 nM. Under `CC[C@H](N[C@@H](CC(C)C)C(=O)N[C@@H](Cc1nc2ccccc2[nH]1)C(=O)NC)P(=O)(O)O` stands 150 nM.

Source of the values: ChEMBL document CHEMBL1127489, “Synthesis of novel N-phosphonoalkyl dipeptide inhibitors of human collagenase” (J Med Chem, 1994).
